# Published values collected from several papers.
# Target: Aurora kinase C (AURKC, Homo sapiens, UniProt Q9UQB9)
# Sequence (Q9UQB9 1-309, as in one of the studies): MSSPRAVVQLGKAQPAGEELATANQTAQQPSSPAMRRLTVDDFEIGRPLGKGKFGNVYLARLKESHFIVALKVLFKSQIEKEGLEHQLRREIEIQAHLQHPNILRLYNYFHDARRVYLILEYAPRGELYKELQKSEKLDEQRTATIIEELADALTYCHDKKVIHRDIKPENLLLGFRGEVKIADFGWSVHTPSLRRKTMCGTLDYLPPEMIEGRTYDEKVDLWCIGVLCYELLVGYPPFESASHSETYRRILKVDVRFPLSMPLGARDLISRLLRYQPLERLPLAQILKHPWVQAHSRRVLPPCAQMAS
SMILES,effect on,mode,technique,tested at,measurement,value
CCCCN(CCCC)C(=O)CN1C[C@H](c2cc(OC)c3c(c2)OCO3)[C@@H](C(=O)O)[C@@H]1CC(C)(C)CCC,cell-free assay,,competition with immobilised ligand,1 µM,remaining binding,100%
CCN(CC)c1ccc(C2=NNC(=O)CC2C)cc1[N+](=O)[O-] (centres unmarked),enzyme activity,inhibitor,,10 µM,remaining activity,122%
COc1cc2ncnc(Nc3ccc(Oc4ccccc4)c(C)c3C)c2cc1OC,enzyme activity,inhibitor,,1 µM,inhibition,5%
CN(C)C(=O)Cn1cc(-c2nc([C@@](C)(c3ccc(-c4cnc(N)nc4)cc3)C3CC3)no2)cn1,cell-free assay,,competition with immobilised ligand,1 µM,remaining binding,100%
CC/C(=N\NC(=O)NCc1cccc(O)c1)c1ccc(O)c(C)c1O,enzyme activity,inhibitor,,0.1 µM,inhibition,2.5%
CCC(=O)N[C@H]1CC[C@@H](C(=O)N(C)c2ccc(-c3nc4ccccc4o3)cc2)C1,cell-free assay,,competition with immobilised ligand,1 µM,remaining binding,100%
CC(C)(C)c1nc2c(s1)c1nc(N)ncc1c1ccc(NS(=O)(=O)c3c(F)cccc3F)c(F)c12,enzyme activity,inhibitor,radiometric,1 µM,remaining activity,104%
O=c1cc(-c2cccc3c2Sc2ccccc2S3)oc(N2CCOCC2)c1,enzyme activity,inhibitor,,0.5 µM,remaining activity,84.9%
O=C(O)[C@H]1[C@H](Cn2nnc3ccccc3c2=O)CC[C@@H]1C(=O)c1ccc(OCCC2CCOCC2)cc1,cell-free assay,,competition with immobilised ligand,1 µM,remaining binding,79%
Cc1ccc(C(=O)Nc2ccc(CN3CCN(C)CC3)c(C(F)(F)F)c2)cc1C#Cc1cnc2cccnn12,enzyme activity,,,23.5 nM,remaining activity,94%
CC(C)CC(=O)N1CCc2nc(-c3ccc(Br)cc3)nc(N(C)Cc3ccccc3)c2C1,cell-free assay,,competition with immobilised ligand,0.1 µM,remaining binding,100%
Cc1cc(NC(=O)c2cccc3cc(-c4cccc5[nH]nc(N)c45)ccc23)ccc1F,enzyme activity,inhibitor,,0.1 µM,activity vs control,83%
CS(=O)(=O)NCC[C@H](NC(=O)c1cncc2c1cnn2-c1ccc(F)cc1)c1ccnc(S(C)(=O)=O)c1,cell-free assay,,competition with immobilised ligand,1 µM,remaining binding,92%
COc1cc(Cl)c(C(=O)N[C@@H](CN[C@H]2CC[C@@H](N)CC2)Cc2ccc(C#N)cc2)cc1-c1ccc(CN[C@H](C)c2ccc(C)cc2)o1,enzyme activity,inhibitor,,1 µM,remaining activity,94%
O=C1Nc2ccc(Cl)cc2C1=Cc1cc(Cl)c(O)c(Cl)c1,cell-free assay,,,0.5 µM,remaining signal,78.6%
CC(C)(O)[C@H]1CC[C@H](Nc2ccc3ncc(-c4cccc(C(F)(F)F)c4)n3n2)CC1,enzyme activity,inhibitor,,1 µM,remaining activity,88.5%
N#CCCc1ccc2c(c1)-c1[nH]c3ccc([N+](=O)[O-])cc3c1CC(=O)N2,cell-free assay,,,0.5 µM,remaining signal,83.6%
Cc1sc(C(=O)NC2COC2)cc1-n1cc(NC(=O)Nc2c(F)cccc2Cl)cn1,enzyme activity,inhibitor,,10 µM,remaining activity,104%
CS(=O)(=O)CCNCc1ccc(-c2ccc3ncnc(Nc4ccc(OCc5cccc(F)c5)c(Cl)c4)c3c2)o1,cell-free assay,,,0.5 µM,remaining signal,90.9%
CNc1cccc2cc(C(=O)Nc3ccc(C(=O)O)cc3)c(=O)[nH]c12,enzyme activity,inhibitor,,10 µM,inhibition,-7.3%
